Legend:
ULK4 [1] = biological target: T1, ULK4 (Homo sapiens, UniProt Q96C45); assay: Mant-ADP FRET nucleotide binding / displacement assay; conditions: competition with a fixed concentration of Mant-ADP
ULK4 [2] = biological target: T1, ULK4; assay: ADP-Biotin labelling assay detected by Western blot; format: binding; conditions: single concentration 25 μM; ratio of Streptavidin signal to His signal
Procedure, shortened: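 ULK4 incubated with the nucleotide analog ADP-Biotin, which biotin-labels the kinase only when bound. Biotinylated protein detected by Western blot. Test compounds, hits confirmed from a Mant-ADP displacement screen and dose response, tested at 25 μM, with competing nucleotides also at 25 μM. Mutant ULK4 forms also assayed for ADP-Biotin binding.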

T1 sequence (Q96C45 4-280 limits assumed): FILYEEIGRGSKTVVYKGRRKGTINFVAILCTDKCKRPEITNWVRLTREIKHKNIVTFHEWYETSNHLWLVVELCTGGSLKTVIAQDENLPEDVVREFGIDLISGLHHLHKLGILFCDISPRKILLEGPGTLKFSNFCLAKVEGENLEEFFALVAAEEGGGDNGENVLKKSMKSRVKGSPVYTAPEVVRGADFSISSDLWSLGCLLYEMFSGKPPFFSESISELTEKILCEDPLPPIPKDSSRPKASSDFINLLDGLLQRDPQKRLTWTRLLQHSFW

SMILES | Ki (ULK4 [1]; With Mg) | Ki (ULK4 [1]; Without Mg) | inhibition of ADP-Biotin binding to ULK4 (relative potency) (ULK4 [2])
Nc1ncnc2c1ncn2[C@@H]1O[C@H](COP(=O)(O)OP(=O)(O)O)[C@@H](O)[C@H]1O [ADP] | 37 µM | 6.05 µM | 
COc1cc(Nc2ncc(F)c(Nc3ccc4c(n3)N(COP(=O)(O)O)C(=O)C(C)(C)O4)n2)cc(OC)c1OC [R788] |  |  | most potent ULK4 binders
CNC(=O)c1nn(C)c2c1C(C)(C)Cc1cnc(Nc3ccc(N4CCN(C)CC4)cc3)nc1-2 [PHA-848125] |  |  | most potent ULK4 binders
Nc1ncnc2c1ncn2[C@@H]1O[C@H](COP(=O)(O)OP(=O)(O)OP(=O)(O)O)[C@@H](O)[C@H]1O [ATP] | 4.67 µM | 0.306 µM | 
